One block for each compound: values may come before it. Active and inactive are the calls of the source. The calls are words filed in the database; no cut-off is given here.
What was measured:
RKO [1] = assay: Antiproliferative activity against human RKO cells assessed as inhibition of cell proliferation measured after 24 hrs by crystal violet staining based colony-formation assay; type: functional; settings: dose 0.125-1 µM
Outline: (§1)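 RKO or SW620 cells plated at 1000 cells/well overnight, exposed to 0.125–1 µM for 24 h, then grown 10 days in fresh medium. Colonies fixed in methanol 15 min, stained with 0.1% crystal violet 30 min, photographed; colonies of more than 50 cells counted.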

RKO [2] = assay: Induction of cell cycle arrest in human RKO cells assessed as reduction in cdc2 expression at 0.5 to 1 uM measured after 24 hrs by western blot assay; type: functional, cell-based; settings: dose 0.5-1 µM
Outline: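 RKO or SW620 cells (4×10^5–5×10^5 per well) exposed to 0.5 or 1 μM or DMSO for 24 h. Lysed in SDS loading buffer, boiled, run on 8–15% SDS-PAGE and moved to PVDF. Blocked in 5% milk, probed overnight at 4 °C with anti-Cdc2 or anti-cyclin B1 (1:1000), β-actin as reference. HRP secondary and ECL detection. Done at least three times.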

RKO [3] = assay: Induction of apoptosis in human RKO cells assessed as late apoptotic cells at 0.5 uM measured after 24 hrs by PI/Annexin V staining based flow cytometry assay (reference value: 0.81%); type: functional
SW-620 [4] = assay: Induction of cell cycle arrest in human SW-620 cells assessed as accumulation of cells in G1 phase at 0.5 uM measured after 24 hrs by PI staining based flow cytometry method (reference value: 40.06%); type: functional
SW-620 [5] = assay: Induction of apoptosis in human SW-620 cells assessed as increase in ROS levels at 0.25 uM measured after 24 hrs by DCFH-DA staining based flow cytometry method relative to control; type: functional
Outline: (§2)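 Cells at 5×10^5 per well exposed to 0.25 or 0.5 µM for 24 h, then loaded with 5 µM DCFH-DA in serum-free medium 30 min at 37 °C; washed, harvested, read by flow cytometry (ex 488/em 525 nm). ROS given as ratio of treated to control; at least three experiments.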

SW-620 [6] = assay: Induction of apoptosis in human SW-620 cells assessed as early apoptotic cells at 0.5 uM measured after 24 hrs by PI/Annexin V staining based flow cytometry assay (reference value: 2.41%); type: functional
RKO [7] = assay: Induction of cell cycle arrest in human RKO cells assessed as accumulation of cells in G1 phase at 0.5 uM measured after 24 hrs by PI staining based flow cytometry method (reference value: 39.54%); type: functional
PANC-1 [8] = assay: Induction of cell cycle arrest in human PANC-1 cells assessed as accumulation of cells in S phase at 0.5 uM measured after 24 hrs by PI staining based flow cytometry method (reference value: 65%); type: functional
[9] = Toxicity against Athymic nude mouse xenografted with SW-620 cells assessed as toxicity in lung at 25 mg/kg per two days, po measured after 20 days by H and E staining method; type: organism-based; settings: in vivo, 480 h, time 20 day
Outline: (§3)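 At the end of the 20-day oral SW620 xenograft study (25 mg/kg every 2 days, n = 6), heart, liver, spleen, lung and kidney were fixed in 4% paraformaldehyde and embedded in paraffin. 4 μm sections stained with Mayer hematoxylin 5 min and eosin-phloxine 2 min, then examined by light microscopy.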

PANC-1 [10] = assay: Induction of cell cycle arrest in human PANC-1 cells assessed as accumulation of cells in G2 phase at 0.5 uM measured after 24 hrs by PI staining based flow cytometry method (reference value: 3.63%); type: functional
[11] = Toxicity against Athymic nude mouse xenografted with SW-620 cells assessed as toxicity in kidney at 25 mg/kg per two days, po measured after 20 days by H and E staining method; type: organism-based; settings: in vivo, 480 h, time 20 day; outline: as §3
[12] = Toxicity against Athymic nude mouse xenografted with SW-620 cells assessed as toxicity in liver at 25 mg/kg per two days, po measured after 20 days by H and E staining method; type: organism-based; settings: in vivo, 480 h, time 20 day; outline: as §3
RKO [13] = assay: Induction of apoptosis in human RKO cells assessed as viable cells at 0.5 uM measured after 24 hrs by PI/Annexin V staining based flow cytometry assay (reference value: 96.6%); type: functional; settings: read-out: Activity
SW-620 [14] = assay: Induction of apoptosis in human SW-620 cells assessed as late apoptotic cells at 0.5 uM measured after 24 hrs by PI/Annexin V staining based flow cytometry assay (reference value: 3.66%); type: functional
SW-620 [15] = assay: Induction of apoptosis in human SW-620 cells assessed as necrotic cells at 0.5 uM measured after 24 hrs by PI/Annexin V staining based flow cytometry assay (reference value: 0.03%); type: functional
[16] = Inhibition of tubulin polymerization assessed as morphology changes from fusiform to roud at 1 uM measured 24 hrs by DAPI staining based immunoflourescence assay relative to ABT-751
PANC-1 [17] = assay: Induction of cell cycle arrest in human PANC-1 cells assessed as accumulation of cells in G1 phase at 0.5 uM measured after 24 hrs by PI staining based flow cytometry method (reference value: 31.35%); type: functional
RKO [18] = assay: Induction of apoptosis in human RKO cells assessed as increase in ROS levels at 0.25 uM measured after 24 hrs by DCFH-DA staining based flow cytometry method relative to control; type: functional; outline: as §2
[19] = Toxicity against Athymic nude mouse xenografted with SW-620 cells assessed as toxicity in heart at 25 mg/kg per two days, po measured after 20 days; type: organism-based; settings: in vivo, 480 h, time 20 day; outline: as §3
RKO [20] = assay: Induction of cell cycle arrest in human RKO cells assessed as accumulation of cells in G2 phase at 0.5 uM measured after 24 hrs by PI staining based flow cytometry method (reference value: 10.79%); type: functional
SW-620 [21] = assay: Antiproliferative activity against human SW-620 cells assessed as inhibition of cell proliferation measured after 24 hrs by crystal violet staining based colony-formation assay; type: functional; settings: dose 0.125-1 µM; outline: as §1
NCI-H460 = assay: Antiproliferative activity against human NCI-H460 cells assessed as cell viability measured after 72 hrs by MTS method; type: functional, cell-based; settings: NCI-H460, 72 h
Outline: (§4)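 Log-phase cells plated at 5×10^3–6×10^3 per well for 24 h, then given graded compound concentrations in fresh medium for 72 h, five replicate wells. Medium replaced with medium containing 10% MTS, 30 min or more at 37 °C in dark; OD 490 nm read. IC50 by nonlinear regression; mean ± SD of at least three experiments.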

A549 = assay: Antiproliferative activity against human A549 cells assessed as cell viability measured after 72 hrs by MTS method; type: functional, cell-based; settings: A549, 72 h; outline: as §4
[22] = target: Tubulin beta (Homo sapiens) (UniProt P68371+Q9H4B7+Q13509+P04350+Q3ZCM7+P07437+Q13885+Q9BVA1+Q9BUF5+A6NNZ2); assay: Inhibition of N,N'-Ethylenebis(iodoacetamide) binding to beta tubulin in human SW-620 cells at 20 to 40 uM preincubated for 2 hrs followed by addition of EBI and measured after 2 hrs by western blot assay; type: cell-based; settings: dose 20-40 µM
Outline: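 SW620 cells (5×10^5 per well) pretreated for 2 h with 10, 20 or 40 μM of test agent or DMSO, then given 100 μM EBI for 2 h. Lysed in SDS loading buffer. β-tubulin and β-tubulin–EBI adduct bands resolved by western blot probed with anti-β-tubulin.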

inhibition [16]: Active
Compound: COc1ccc(S(=O)(=O)Nc2cccnc2-c2ccc(C#N)c(F)c2)cc1
Activity (RKO [1]): Dose-Dependent Effect
Activity (RKO [2]): Active
Activity (RKO [3]): 1.04%
Activity (SW-620 [4]): 38.03%
fold change (FC) (SW-620 [5]): 1.5
Activity (SW-620 [6]): 6.66%
Activity (RKO [7]): 36.95%
Activity (PANC-1 [8]): 50.11%
Activity [9]: Non-Toxic
Activity (PANC-1 [10]): 15.67%
Activity [11]: Non-Toxic
Activity [12]: Non-Toxic
viability at 0.5 µM (RKO [13]): 74.5%
Activity (SW-620 [14]): 3.11%
Activity (SW-620 [15]): 0.06%
Activity (PANC-1 [17]): 34.22%
fold change (FC) (RKO [18]): 1.5
Activity [19]: Non-Toxic
Activity (RKO [20]): 16.65%
Activity (SW-620 [21]): Dose-Dependent Effect

IC50 (NCI-H460): 2040 nM
IC50 (A549): 1380 nM
inhibition [22]: Dose-Dependent Effect
Compound: COc1ccc(S(=O)(=O)Nc2cccnc2Nc2ccc(O)cc2)cc1 [ABT-751]

Source: ChEMBL document CHEMBL4819012, “Discovery of novel 2-aryl-3-sulfonamido-pyridines (HoAns) as microtubule polymerization inhibitors with potent antitumor activities” (Eur J Med Chem, 2021)
